Columns and labels:
[1] = Selectivity index, ratio of CC50 for human C8166 cells to EC50 for wild type HIV1 IIIB infected in C8166 cells; format: toxicity, cell-based; details: read-out: Ratio CC50/EC50
Method in brief: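 SI computed as CC50 (MTT, C8166 cells) divided by EC50 against HIV-1 IIIB from syncytium reduction in C8166 cells at MOI 0.06, 3 days at 37 °C.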

[2] = system: Human immunodeficiency virus 2; test: Antiviral activity against Human immunodeficiency virus 2 ROD infected in C8166 cells assessed as reduction in virus-induced cytopathic effect after 3 days by syncytium reduction assay; format: functional, organism-based; details: Human immunodeficiency virus 2, ISOLATE ROD, C8166, 72 h
Method in brief: (§1)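 C8166 cells (4 × 10^5/mL) infected at MOI 0.06 in presence of serial compound dilutions; AZT as drug control. Cultured 3 days at 37 °C, syncytia (multinucleated giant cells) counted under inverted microscope; EC50 = concentration blocking syncytium formation by 50%. Mean of at least two separate experiments.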

[3] = system: Human immunodeficiency virus 1; test: Antiviral activity against 0.06 MOI Human immunodeficiency virus 1 IIIB A17 harboring reverse transcriptase K103N and Y181C double mutant infected in C8166 cells assessed as reduction in virus-induced cytopathic effect after 3 days by syncytium reduction assay; format: functional, organism-based; details: Human immunodeficiency virus 1, IIIB A17, C8166, 72 h
Method in brief: as §1, with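 “infected with HIV-1 IIIB A17 (K103N+Y181C)” for “infected”, “graded” for “serial”, “concentrations;” for “dilutions;”, “AZT” for “AZT as”, “as” for “=”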

[4] = system: Human immunodeficiency virus 1; test: Antiviral activity against 0.06 MOI Human immunodeficiency virus 1 IIIB infected in C8166 cells assessed as reduction in virus-induced cytopathic effect after 3 days by syncytium reduction assay; format: functional, organism-based; details: C8166, 72 h; method in brief: as §1
[5] = Cytotoxicity against human C8166 cells by MTT assay; format: cell-based
Method in brief: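 MTT colorimetric assay on C8166 cells, absorbance read at 570/630 nm; CC50 (concentration reducing viable cells by 50%) taken from dose-response curve. Mean of at least two separate experiments.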

SMILES | selectivity ratio [1] | EC50 [2] | EC50 [3] | EC50 [4] | CC50 [5]
Cc1cc(S(N)(=O)=O)ccc1NC(=O)COc1ccc(F)cc1Oc1cccc2ccccc12 | 240 | 17 µM | 1.68 µM | 0.137 µM | 33.1 µM
Cc1cc(S(N)(=O)=O)ccc1NC(=O)COc1ccc(F)cc1Oc1ccc2ccccc2c1 | 1510 | 96.6 µM | 3.29 µM | 0.0455 µM | 68.5 µM
Cc1cc(S(N)(=O)=O)ccc1NC(=O)COc1ccc(Cl)cc1Oc1ccc2ccccc2c1 | 1500 | 27.3 µM | 1.79 µM | 0.0791 µM | 119 µM
Cc1cc(S(N)(=O)=O)ccc1NC(=O)COc1ccc(Cl)cc1Oc1ccc2cc(Br)ccc2c1 | 128 | 20 µM | 2.49 µM | 0.244 µM | 31.3 µM
Cc1cc(S(N)(=O)=O)ccc1NC(=O)COc1ccc(Cl)cc1Oc1ccc2ccccc2c1Cl | 241 | 13.3 µM | 1.73 µM | 0.169 µM | 40.7 µM
Cc1cc(S(N)(=O)=O)ccc1NC(=O)COc1ccc(Cl)cc1Oc1ccc2ccccc2c1Br | 547 | 137 µM | 1.34 µM | 0.0879 µM | 48.1 µM
Cc1cc(S(N)(=O)=O)ccc1NC(=O)COc1ccc(F)cc1Oc1cc2ccccc2cc1C | 476 | 126 µM | 1.09 µM | 0.14 µM | 66.9 µM
Cc1cc(S(N)(=O)=O)ccc1NC(=O)COc1ccc(F)cc1Oc1ccc2cc(Br)ccc2c1 | > 1970 | 96 µM | 1.77 µM | 0.181 µM | > 358 µM
Cc1cc(S(N)(=O)=O)ccc1NC(=O)COc1ccc(F)cc1Oc1ccc2ccccc2c1C | 306 | 26.4 µM | 1.15 µM | 0.183 µM | 56.1 µM
Cc1cc(S(N)(=O)=O)ccc1NC(=O)COc1ccc(F)cc1Oc1ccc2ccccc2c1Br | 460 | 6.17 µM | 1.59 µM | 0.0858 µM | 39.5 µM
Cc1cc(S(N)(=O)=O)ccc1NC(=O)COc1ccc(F)cc1Oc1ccc2cc(C#N)ccc2c1 | > 10200 | 166 µM | 1.02 µM | 0.0388 µM | > 396 µM
Cc1cc(S(N)(=O)=O)ccc1NC(=O)COc1ccc(F)cc1Oc1ccc2ccccc2c1Cl | 254 | 136 µM | 3.09 µM | 0.186 µM | 47.1 µM
Cc1cc(S(N)(=O)=O)ccc1NC(=O)COc1ccc(F)cc1Oc1ccc2cc(Br)ccc2c1Cl | 1950 | 11.5 µM | 1.2 µM | 0.1 µM | 195 µM
Cc1cc(S(N)(=O)=O)ccc1NC(=O)COc1ccc(Cl)cc1Oc1ccc2cc(C#N)ccc2c1 | > 3290 | > 383 µM | 2.33 µM | 0.117 µM | > 383 µM
Cc1cc(S(N)(=O)=O)ccc1NC(=O)COc1ccc(F)cc1Oc1ccc2cc(C#N)ccc2c1Br | 7670 | 4.4 µM | 0.82 µM | 0.0046 µM | 35.3 µM
Cc1cc(S(N)(=O)=O)ccc1NC(=O)COc1ccc(F)cc1Oc1ccc2cc(C#N)ccc2c1Cl | 8410 | 235 µM | 0.54 µM | 0.00472 µM | 39.7 µM
Cc1cc(S(N)(=O)=O)ccc1NC(=O)COc1ccc(F)cc1Oc1c(C)cc2ccccc2c1Cl | 280 | 18.8 µM | 1.39 µM | 0.198 µM | 55.6 µM
Cc1cc(S(N)(=O)=O)ccc1NC(=O)COc1ccc(F)cc1Oc1ccc2cccc(F)c2c1 | 1850 | 66.3 µM | 1.45 µM | 0.0924 µM | 171 µM
Cc1cc(S(N)(=O)=O)ccc1NC(=O)COc1ccc(Cl)cc1Oc1c(C)cc2ccccc2c1Cl | 583 | 3 µM | 1.07 µM | 0.0731 µM | 42.6 µM
Cc1cc(S(N)(=O)=O)ccc1NC(=O)COc1ccc(Cl)cc1Oc1cc2ccccc2cc1C | 1310 | 20.7 µM | 0.76 µM | 0.0584 µM | 76.7 µM
Cc1cc(S(N)(=O)=O)ccc1NC(=O)COc1ccc(Cl)cc1C(=O)c1cc(Cl)cc(C#N)c1 | > 567000 | 2.18 µM | 0.00138 µM | 0.00068 µM | > 386 µM
Cc1cn([C@H]2C[C@H](N=[N+]=[N-])[C@@H](CO)O2)c(=O)[nH]c1=O [ZIDOVUDINE] | 529000 | 0.129 µM | 0.00812 µM | 0.0106 µM | 5600 µM

From ChEMBL document CHEMBL1806390, “Synthesis and biological evaluation of naphthyl phenyl ethers (NPEs) as novel nonnucleoside HIV-1 reverse transcriptase inhibitors” (Bioorg Med Chem, 2011)
